In one test the target is T1, human CD39 (Homo sapiens, UniProt P49961).
T1 sequence (P49961 1-510): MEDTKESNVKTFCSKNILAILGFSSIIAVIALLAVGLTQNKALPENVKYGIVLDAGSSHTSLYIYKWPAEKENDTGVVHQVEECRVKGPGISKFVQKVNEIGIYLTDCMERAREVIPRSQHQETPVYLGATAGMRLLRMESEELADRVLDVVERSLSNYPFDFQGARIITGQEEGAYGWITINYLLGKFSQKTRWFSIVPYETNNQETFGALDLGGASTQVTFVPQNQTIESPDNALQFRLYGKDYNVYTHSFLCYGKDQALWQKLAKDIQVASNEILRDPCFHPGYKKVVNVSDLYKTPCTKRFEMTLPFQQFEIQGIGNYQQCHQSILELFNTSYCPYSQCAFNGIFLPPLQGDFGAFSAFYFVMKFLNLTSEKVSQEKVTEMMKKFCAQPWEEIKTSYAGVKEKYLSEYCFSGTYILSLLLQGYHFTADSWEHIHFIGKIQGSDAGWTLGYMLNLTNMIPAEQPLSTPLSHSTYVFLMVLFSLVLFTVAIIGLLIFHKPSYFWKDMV
The test is classed as biochemical. Put shortly: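 CD39 came from human umbilical cord membranes (50.0 ng protein per well). Substrate was 50 µM ATP in 10 mM HEPES, 2 mM CaCl2, 1 mM MgCl2, pH 7.4, with ≤2% DMSO. Enzyme and test compound were preincubated 5 min at 37°C; reaction ran 15 min at 37°C. Malachite green/molybdate was added and A600 read after 20 min at 25°C, minus a heat-denatured enzyme blank. Screening was at 10 µM; curves spanned 0.1–300 µM; n=3.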

In a further test the target is T2, NPP3 (Homo sapiens, UniProt O14638).
T2 sequence (O14638 31-875 limits assumed): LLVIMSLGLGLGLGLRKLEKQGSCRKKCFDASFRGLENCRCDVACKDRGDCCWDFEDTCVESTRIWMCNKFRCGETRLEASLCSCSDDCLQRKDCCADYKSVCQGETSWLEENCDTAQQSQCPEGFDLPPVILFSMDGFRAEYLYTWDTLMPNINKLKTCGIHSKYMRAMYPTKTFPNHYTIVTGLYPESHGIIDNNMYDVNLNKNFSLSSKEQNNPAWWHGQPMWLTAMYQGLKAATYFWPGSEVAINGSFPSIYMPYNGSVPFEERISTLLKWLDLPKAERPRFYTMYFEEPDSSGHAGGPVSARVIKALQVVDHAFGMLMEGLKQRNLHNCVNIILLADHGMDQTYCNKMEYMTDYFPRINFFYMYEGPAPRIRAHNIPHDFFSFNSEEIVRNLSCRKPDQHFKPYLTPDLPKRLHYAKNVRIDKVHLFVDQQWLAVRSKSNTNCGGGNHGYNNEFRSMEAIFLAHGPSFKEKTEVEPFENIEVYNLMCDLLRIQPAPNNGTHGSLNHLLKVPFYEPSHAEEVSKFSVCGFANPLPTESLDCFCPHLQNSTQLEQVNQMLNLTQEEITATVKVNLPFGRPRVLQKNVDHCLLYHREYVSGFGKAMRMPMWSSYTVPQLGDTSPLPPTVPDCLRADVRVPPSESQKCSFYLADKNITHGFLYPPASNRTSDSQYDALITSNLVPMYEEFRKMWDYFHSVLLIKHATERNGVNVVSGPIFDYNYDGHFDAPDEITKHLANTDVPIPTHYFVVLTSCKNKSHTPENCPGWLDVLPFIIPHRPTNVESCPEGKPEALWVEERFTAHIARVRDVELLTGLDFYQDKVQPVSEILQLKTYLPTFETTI
The test is described as follows: NPP3 assay. The test is classed as biochemical. Put shortly:
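Purified soluble NPP3 (95 ng, Sf9-expressed) was incubated with 50 µM (final) test compound, 2% DMSO and 400 µM p-nitrophenyl thymidine 5'-monophosphate. Reactions were stopped with 1 M NaOH, and p-nitrophenolate was read at 400 nm.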

A further test addresses T3, CD38 (Homo sapiens, UniProt P28907).
T3 sequence (P28907 43-300 limits assumed): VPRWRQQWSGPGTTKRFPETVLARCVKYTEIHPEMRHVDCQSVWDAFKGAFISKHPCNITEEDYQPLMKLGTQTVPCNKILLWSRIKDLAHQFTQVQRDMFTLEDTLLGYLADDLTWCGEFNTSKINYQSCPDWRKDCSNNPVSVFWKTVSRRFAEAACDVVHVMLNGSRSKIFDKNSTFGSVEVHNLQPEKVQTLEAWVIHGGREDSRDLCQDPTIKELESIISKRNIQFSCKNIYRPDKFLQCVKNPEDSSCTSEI
The test is described as follows: CD38 assay. The test is classed as biochemical. Put shortly:
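Either CD38 (5 ng) or NPP5 (250 ng) was mixed with 50 µM test compound and 100 µM NAD+ as substrate. For CD38 the reaction buffer was 10 mM HEPES, pH 7.4.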

The test system of test [1] is human PBMCs. The test is described as follows: HPLC assay of ATPase activity. The format is cell-based. Conditions: ceritinib 50 µM and higher; 1 µM eATP. The procedure, abridged: (§1)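 PBMCs were isolated from buffy coats by density gradient. Cells (2×10^5) were pretreated with test compound (1, 10, 50, 100 µM) for 15 min at 37°C, then given 1 µM eATP (ATPase) or eAMP (AMPase) for 30 min at 37°C. Cells were removed and supernatants 10 kDa-filtered. Etheno-nucleotides were quantified by reversed-phase C8 HPLC (phosphate pH 6.0/methanol gradient; fluorescence 230/410 nm) against standards; singlets, n=2–3.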

In test [2] the test system is human PBMCs. Kind of test: HPLC assay of AMPase activity. The settings on record: 1-100 µM ceritinib; 1 µM eAMP. The test is classed as cell-based. Put shortly: as §1
Another test relates to ALK. The settings on record: ref 59 60; cited from earlier work.
Setting [3] is: read-out: % inhibition at 50 µM.

SMILES strings stand for the structures.

These results are taken from PMC9394215 (Journal for Immunotherapy of Cancer, 2022).

By IC50 is commonly meant the concentration that gives 50% inhibition. Low values mean inhibition by little substance, high ones a need for much substance. In general, inhibition refers to the share of the control response that was lost under treatment. For the compound `Cc1cc(Nc2ncc(Cl)c(Nc3ccccc3S(=O)(=O)C(C)C)n2)c(OC(C)C)cc1C1CCNCC1` [ceritinib, Ceritinib], the values for the IC50 against human CD39, on NPP3 and against CD38 were 11.3 ± 0.8 µM, above 50 µM and above 50 µM, respectively. Besides, the inhibition at 10 µM on human CD39 (read-out: inhibition of human CD39) is above 50%. Further, the inhibition at 50 µM stood at 1% on NPP3 (setting [3]) and 19% on CD38 (setting [3]). The “formation of eAMP from eATP by PBMCs” value in the test with human PBMCs [1] is “completely blocked”. In addition, in the test with human PBMCs [2], the “effect on hydrolysis of eAMP by PBMCs” value was “only a minor effect”. In the test on ALK, the “IC50 value against ALK” value is “subnanomolar range”.
